Experimental data as given in article PMC7114206 (Antiviral Research, 2008).
Values after ≈ are worked out from the molar mass of the structure shown. Values joined by “and” are separate entries in the source; they are usually repeats but may differ in a detail not shown here. Identical values can stand only once. Like-named read-outs stand apart in the source and are kept apart here. Each block holds one molecule with its values, some of them ahead of it.

Experiments:
[1] = system: porcine epidemic diarrhea virus; experiment: Antiviral activity against PEDV, CPE reduction by SRB method in Vero cells; type: cell-based, porcine epidemic diarrhea virus (PEDV CV 777)
[2] = Cytotoxicity SRB assay in Vero cells; type: cell-based, african green monkey; details: african green monkey, CC50, concentration required to reduce cell growth by 50%, 48 h
Procedure, shortened: (§1)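 Vero cells seeded at 2 × 10^4/well and grown 1 day, then given medium with serially diluted test compound for 48 h. After PBS wash, cells fixed with cold 70% acetone (30 min, −20 °C), dried and stained 30 min with 0.4% SRB in 1% acetic acid. Dye solubilised in 10 mM Tris and read at A540 (ref 620 nm). CC50 read graphically from % of control curves.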

[3] = system: Vero cells; experiment: Cytotoxicity SRB assay in Vero cells; type: cell-based, african green monkey
Procedure, shortened: as §1

[4] = system: PEDV; experiment: Time-of-addition effect on PEDV replication in Vero cells; type: cell-based, porcine epidemic diarrhea virus
Procedure, shortened: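 Vero cells seeded at 2 × 10^4/well and grown 1 day, then PBS-washed. […] After 2 days, SRB CPE-reduction read-out expressed as inhibition rate; mean ± S.D. of three independent experiments.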

[5] = system: membrane (M) gene of PEDV; experiment: RT-PCR analysis of PEDV replication; type: cell-based, porcine epidemic diarrhea virus; details: 10 μg/mL; RNA extracted 24 and 48 h after infection
[6] = system: TGEV; experiment: Antiviral activity against TGEV in ST cells; type: cell-based, transmissible gastroenteritis virus
[7] = system: PRCV; experiment: Antiviral activity against PRCV in ST cells; type: cell-based, porcine respiratory coronavirus
Procedure, shortened: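 PRCV (ATCC VR-2384) grown on ST pig testis cells kept in MEM with 10% FBS and 0.01% antibiotic-antimycotic. Read-out is SRB-based reduction of virus-induced CPE. IC50 is the concentration giving 50% inhibition of CPE, in μg/mL. TI = CC50/IC50. Values are means of three independent experiments run in triplicate ± S.D.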

[8] = system: ST cells; experiment: Cytotoxicity SRB assay in ST cells; type: cell-based, pig; details: for Cytotoxicity: highest concentrations tested
Procedure, shortened: (§2)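 ST pig testis cells kept in MEM with 10% FBS and 0.01% antibiotic-antimycotic. SRB staining gives cell growth. CC50 is the concentration reducing cell growth by 50%, in μg/mL. Values are means of three independent experiments run in triplicate ± S.D.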

[9] = Cytotoxicity SRB assay in ST cells; type: cell-based, pig; details: pig
Procedure, shortened: as §2

[10] = interferon-α in units, listed as interferon-α

Molecule: O=c1cc(-c2ccc(O)cc2)oc2cc(O)cc(O)c12 [Apigenin]
IC50, concentration required to inhibit virus-induced CPE by 50% ([1]; SRB, 2 days): 0.1 ± 0.1 µg/mL (≈ 0.37 µM)
IC50, concentration required to inhibit virus-induced CPE by 50% ([1]; SRB, 2 days, listed as apigenin): less than 12 μg/mL
CC50 at 48 h [2]: > 50 µg/mL

Molecule: O.Oc1cc(O)c2c(c1)O[C@H](c1ccc(O)c(O)c1)[C@@H](O)C2 [Catechin]
TI, therapeutic index = CC50/IC50 [1]: >9.0
IC50, concentration required to inhibit virus-induced CPE by 50% ([1]; SRB, 2 days): 11.1 ± 7.1 µg/mL
IC50, concentration required to inhibit virus-induced CPE by 50% ([1]; SRB, 2 days, listed as catechin): less than 12 μg/mL
CC50, concentration required to reduce cell growth by 50% ([3]; 48 h): >100 µg/mL

Molecule: O=c1ccc2ccccc2o1 [Coumarin]
TI, therapeutic index = CC50/IC50 [1]: 4.8

Molecule: O=c1cc(-c2ccc(O)c(O)c2)oc2cc(O)cc(O)c12 [Luteolin]
IC50, concentration required to inhibit virus-induced CPE by 50% ([1]; SRB, 2 days): 0.2 ± 0.2 µg/mL (≈ 0.699 µM)
IC50, concentration required to inhibit virus-induced CPE by 50% ([1]; SRB, 2 days, listed as luteolin): less than 12 μg/mL
CC50 at 48 h [2]: 6.7 µg/mL (≈ 23.4 µM)

IC50 ([6]; TGEV in ST cells): 63.31 ± 1.07 µg/mL (≈ 141 µM)
IC50 ([7]; PRCV in ST cells): 59.76 ± 5.70 µg/mL (≈ 133 µM)
Molecule: C[C@@H]1O[C@@H](Oc2cc(O)c3c(=O)c(O)c(-c4ccc(O)c(O)c4)oc3c2)[C@H](O)[C@H](O)[C@H]1O [Q7R, quercetin 7-rhamnoside]
TI, therapeutic index = CC50/IC50 [1]: 7142 and > 7142.86
IC50, concentration required to inhibit virus-induced CPE by 50% ([1]; SRB, 2 days): 0.014 ± 0.005 µg/mL (≈ 0.0312 µM)
TI, therapeutic index = CC50/IC50 ([1]; listed as Quercetin 7-rhanmoside): >7142.86
CC50, concentration required to reduce cell growth by 50% ([3]; 48 h): >100 µg/mL
Inhibition rate (time of addition) ([4]; 10 μg/mL added at 0, 1, 2 and 4 h after virus inoculation, SRB after 2 days): higher than 85%
Intensity of the RT-PCR product band of PEDV [5]: decreased the intensity of the product band of PEDV at 24 and 48 h after infection
TI, therapeutic index = CC50/IC50 ([6]; TGEV in ST cells): >1.58
TI, therapeutic index = CC50/IC50 ([7]; PRCV in ST cells): >1.67
CC50 [8]: >100 µg/mL
Cytotoxicity [8]: did not exhibit any cytotoxicity at the highest concentrations tested

Molecule: O=c1c(O)c(-c2ccc(O)c(O)c2)oc2cc(O)cc(O)c12 [Quercetin]
TI, therapeutic index = CC50/IC50 [1]: 214.8
CC50 at 48 h [2]: 365 µg/mL (≈ 1210 µM)

IC50 ([6]; Alphacoronavirus 1): 55.1 ± 0.8 µg/mL (≈ 226 µM)
IC50 ([7]; Alphacoronavirus 1): 61.6 ± 1.91 µg/mL (≈ 252 µM)
Molecule: NC(=O)c1ncn([C@@H]2O[C@H](CO)[C@@H](O)[C@H]2O)n1 [Ribavirin]
TI, therapeutic index = CC50/IC50 [1]: 103.2
CC50 at 48 h [2]: 423 µg/mL (≈ 1730 µM)
inhibition at 10 µg/mL ([4]; Porcine epidemic diarrhea virus, Vero, read-out: Inhibition rate (time of addition)): < 50%
Intensity of the RT-PCR product band of PEDV [5]: did not decrease the intensity of the product band of PEDV at 48 h after infection
TI, therapeutic index = CC50/IC50 ([7]; PRCV in ST cells): >1.62
CC50 at 48 h [9]: > 100 µg/mL
Cytotoxicity [8]: did not exhibit any cytotoxicity at the highest concentrations tested

Molecule: Interferon-α
TI, therapeutic index = CC50/IC50 [1]: >192.3
IC50, concentration required to inhibit virus-induced CPE by 50% ([1]; interferon-α in units): 0.52 ± 0.5 unit
IC50, concentration required to inhibit virus-induced CPE by 50% [1, 10]: 0.52 unit
TI, therapeutic index = CC50/IC50 ([1]; listed as interferon-α): > 192.3
CC50, concentration required to reduce cell growth by 50% ([3]; interferon-α in units): >100 unit
CC50, concentration required to reduce cell growth by 50% [3, 10]: > 100 unit

Molecule: Tannic acid
TI, therapeutic index = CC50/IC50 [1]: 9.2
